Results taken from ChEMBL document CHEMBL4396873, “Discovery of Potent, Selective, and Short-Acting Peptidic V2 Receptor Agonists” (J Med Chem, 2019).
The source made the active and inactive calls. The calls are words filed in the database; no cut-off is given here. Numbered stars: 1 amine (or outer) side, 2 acyl side, 3 side chain; on linkers, the order of the positions; unused ones are H or OH. Bridge positions count the residues as written; N and C are the ends. Square brackets hold non-standard residues; d marks the D form. Peptide text beside a SMILES is read from it. * marks the point of attachment. Phe(4-Cl) = N[C@@H](Cc1ccc(Cl)cc1)C(=O)O; Phe(4-F) = N[C@@H](Cc1ccc(F)cc1)C(=O)O; 2Thi = N[C@@H](Cc1cccs1)C(=O)O; Agmatine = N=C(N)NCCCCN*; Thz = O=C(O)[C@@H]1CSCN1; X1 = O=C(CCC[*:2])[*:1]

Legend:
[1] = Protein binding in rat plasma at 200 to 1000 ng/ml measured after 15 mins by UC-LC/MS/MS analysis; format: ADME, cell-free; conditions: read-out: PPB (converted)
Outline: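 Peptide spiked into rat plasma to final 200-1000 ng/mL, incubated 15 min at 37 °C, ultracentrifuged at 773,000 xg for 30 min at 37 °C; middle-layer sample quantified by LC/MS/MS; binding (%) = (Ci − Cm)/Ci × 100; quadruplicate.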

Vasopressin V1a receptor = Vasopressin V1a receptor (Homo sapiens, UniProt P37288); test: Agonist activity at recombinant human V1a receptor expressed in HEK293 cells up to 1000 nM measured after 5 hrs by luciferase reporter gene assay; format: cell-based; conditions: hek293, 5 h
Chain of Vasopressin V1a receptor (P37288 whole entry): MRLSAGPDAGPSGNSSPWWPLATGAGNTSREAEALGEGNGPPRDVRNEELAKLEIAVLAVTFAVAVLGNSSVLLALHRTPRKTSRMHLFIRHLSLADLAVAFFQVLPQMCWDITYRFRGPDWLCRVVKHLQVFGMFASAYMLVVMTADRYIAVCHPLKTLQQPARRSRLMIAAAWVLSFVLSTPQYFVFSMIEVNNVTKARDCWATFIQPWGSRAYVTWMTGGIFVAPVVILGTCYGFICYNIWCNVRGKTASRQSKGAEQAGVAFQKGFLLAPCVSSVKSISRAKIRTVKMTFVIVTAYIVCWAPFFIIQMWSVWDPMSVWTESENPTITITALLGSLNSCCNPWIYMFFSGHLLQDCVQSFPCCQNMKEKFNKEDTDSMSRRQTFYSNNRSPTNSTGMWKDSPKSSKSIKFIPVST

[2] = Clearance in Sprague-Dawley rat at 0.1 mg/kg, iv administered as cassette dose by LC-MS/MS analysis; format: ADME, organism-based; conditions: in vivo
[3] = target: T1, Oxytocin receptor (Homo sapiens) (UniProt P30559); test: Agonist activity at human OTR stably expressed in CHOK1 cells up to 10000 nM by NFAT-luciferase reporter gene assay; format: cell-based
T1 sequence (whole entry): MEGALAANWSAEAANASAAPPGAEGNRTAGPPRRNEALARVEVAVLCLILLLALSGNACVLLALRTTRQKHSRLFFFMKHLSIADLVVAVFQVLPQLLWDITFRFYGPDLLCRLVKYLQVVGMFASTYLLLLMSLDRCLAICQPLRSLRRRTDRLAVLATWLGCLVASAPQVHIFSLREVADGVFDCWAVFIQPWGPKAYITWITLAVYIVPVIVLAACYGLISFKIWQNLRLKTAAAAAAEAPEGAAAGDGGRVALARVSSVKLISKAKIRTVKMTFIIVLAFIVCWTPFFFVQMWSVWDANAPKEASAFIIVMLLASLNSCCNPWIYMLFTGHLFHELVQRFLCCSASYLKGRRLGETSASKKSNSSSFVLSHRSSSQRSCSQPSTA

[4] = Non-renal clearance in nephrectomized Sprague-Dawley rat at 0.1 mg/kg, iv administered as cassette dose by LC-MS/MS analysis; format: ADME, organism-based; conditions: in vivo

Row | fraction unbound at […] [1] | Activity (Vasopressin V1a receptor) | clearance [2] [L/h/kg] | Activity [3] | CL [4] [%] | SMILES
1 | 0.1 | Not Active | 0.24 | inactive | 58 | CCNC(=O)[C@@H](CCCNC(=N)N)NC(=O)[C@@H]1C[C@@H](O)CN1C(=O)[C@@H]1CCSCCC(=O)N[C@@H](Cc2ccc(Cl)cc2)C(=O)N[C@@H](Cc2cccs2)C(=O)N[C@@H](C(C)C)C(=O)N[C@@H](CC(N)=O)C(=O)N1
2 | 0.16 | Not Active | 3.06 | inactive | – | CC(C)CNC(=O)[C@H](CCCNC(=N)N)NC(=O)[C@@H]1CCCN1C(=O)[C@@H]1CSCCCC(=O)N[C@@H](Cc2ccc(Cl)cc2)C(=O)N[C@@H](Cc2cccs2)C(=O)N[C@@H](C(C)C)C(=O)N[C@@H](CC(N)=O)C(=O)N1
3 | 0.16 | Not Active | 0.96 | inactive | 90 | CC(C)[C@@H]1NC(=O)[C@H](Cc2cccs2)NC(=O)[C@H](Cc2ccc(Cl)cc2)NC(=O)CCCSC[C@@H](C(=O)N2CSC[C@H]2C(=O)NCCCCNC(=N)N)NC(=O)[C@H](CC(N)=O)NC1=O ([Phe(4-Cl)][2Thi]VNC[Thz]-Agmatine; linker N-5 via X1)
4 | 0.16 | Not Active | 1.26 | inactive | – | CC(C)[C@@H]1NC(=O)[C@H](Cc2cccs2)NC(=O)[C@H](Cc2ccc(Cl)cc2)NC(=O)CCCSC[C@@H](C(=O)N2CCC[C@H]2C(=O)N[C@H](CCCNC(=N)N)C(=O)NCC2CC2)NC(=O)[C@H](CC(N)=O)NC1=O
5 | 0.06 | Not Active | 0.45 | inactive | – | CC(C)[C@@H]1NC(=O)[C@H](Cc2ccc(F)cc2)NC(=O)[C@H](Cc2ccc(Cl)cc2)NC(=O)CCCSC[C@@H](C(=O)N2CCC[C@H]2C(=O)NCCCCNC(=N)N)NC(=O)[C@H](CC(N)=O)NC1=O ([Phe(4-Cl)][Phe(4-F)]VNCP-Agmatine; linker N-5 via X1)
6 | – | Not Active | – | inactive | – | CC(C)CNC(=O)[C@@H](CCCNC(=N)N)NC(=O)[C@@H]1CCCN1C(=O)[C@@H]1CCSCCC(=O)N[C@@H](Cc2ccc(Cl)cc2)C(=O)N[C@@H](Cc2cccs2)C(=O)N[C@@H](C(C)C)C(=O)N[C@@H](CC(N)=O)C(=O)N1
7 | 0.09 | Not Active | 0.6 | inactive | 67 | CC(C)[C@@H]1NC(=O)[C@H](Cc2cccs2)NC(=O)[C@H](Cc2ccc(Cl)cc2)NC(=O)CCCSC[C@@H](C(=O)N2CCC[C@H]2C(=O)N[C@H](CCCNC(=N)N)C(=O)NC2CC2)NC(=O)[C@H](CC(N)=O)NC1=O
8 | 0.16 | Not Active | 0.6 | inactive | 49 | CCNC(=O)[C@@H](CCCNC(=N)N)NC(=O)[C@@H]1CCCN1C(=O)[C@@H]1CSCCCC(=O)N[C@@H](Cc2ccc(Cl)cc2)C(=O)N[C@@H](Cc2cccs2)C(=O)N[C@@H](C(C)C)C(=O)N[C@@H](CC(N)=O)C(=O)N1
9 | 0.05 | Not Active | 0.426 | – | 47 | CCNC(=O)[C@@H](CCCNC(=N)N)NC(=O)[C@@H]1CCCN1C(=O)[C@@H]1CSSCCC(=O)N[C@@H](Cc2ccc(Cl)cc2)C(=O)N[C@@H](Cc2ccccc2)C(=O)N[C@@H](C(C)C)C(=O)N[C@@H](CC(N)=O)C(=O)N1
10 | 0.13 | Not Active | 0.468 | inactive | – | CC(C)CNC(=O)[C@@H](CCCNC(=N)N)NC(=O)[C@@H]1C[C@@H](O)CN1C(=O)[C@@H]1CSCCCC(=O)N[C@@H](Cc2ccc(Cl)cc2)C(=O)N[C@@H](Cc2cccs2)C(=O)N[C@@H](C(C)C)C(=O)N[C@@H](CC(N)=O)C(=O)N1
